# CHO parental Ca: signal in parental CHO cells, OX1R antagonist counter-screen; parental CHO-K1, ATP-induced calcium, Fluo-8 fluorescence; inhibition, % at 5.6 µM; 330,000 compounds, 0.63% hits; AID 463079;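 active = inhibition above that plate's mean sample inhibition plus 3 SD, cut at about 26% in these data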;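 also: 0% = ATP-challenged DMSO wells and 100% = DMSO wells without ATP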
#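 Assay system: untransfected parental CHO cell line. Also added: ATP agonist challenge. Dosing: one dose, 5.6 µM nominal. Measured by: Fluo-8 fluorescence. Read-out: % inhibition. Benchmarks: ATP wells versus no-ATP DMSO wells. Repeats: no replicates.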
# GPR7 antag: human neuropeptides B/W receptor 1 antagonism. P48145. GPR7-expressing cells, fluorescence antagonist assay. inhibition, % at 4.4 µM. 290,000 compounds, 1.1% hits; in the data active = inhibition above about 16%, passing the limit was not always enough;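 also: cells stimulated with the agonist NPW; 0% = agonist with vehicle and 100% = vehicle without agonist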
# Target sequence (P48145 whole entry, looked up): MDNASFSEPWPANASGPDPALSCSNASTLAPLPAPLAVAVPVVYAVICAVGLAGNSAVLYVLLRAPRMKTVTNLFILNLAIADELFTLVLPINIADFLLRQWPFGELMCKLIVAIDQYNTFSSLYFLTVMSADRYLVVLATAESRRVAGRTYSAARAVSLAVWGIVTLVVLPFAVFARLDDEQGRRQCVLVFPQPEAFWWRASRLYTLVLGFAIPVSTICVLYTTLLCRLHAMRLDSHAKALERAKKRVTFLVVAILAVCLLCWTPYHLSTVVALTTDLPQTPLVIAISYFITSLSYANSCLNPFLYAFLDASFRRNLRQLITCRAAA
# OX1R antag-1: blocks the human orexin 1 receptor. CHO/OX1R cells, Fluo-8 calcium fluorescence, orexin A. inhibition, % at 5 µM. 330,000 compounds, 0.43% hits;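 active = inhibition above its plate's threshold, mean inhibition of all tested compounds on the plate plus 3 SD, cut at about 37% in these data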;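 also: 0% = orexin A challenge wells and 100% = SB-334867-A antagonist wells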
# OX1R antag-2: OX1R (human) antagonism. 330,000 compounds, 1.8% hits. OX1R-expressing cells, FRET antagonist read-out. inhibition, % at 6.6 µM; in the data active = inhibition mostly above about 38%, no sharp cut-off; inactive = mostly below about 40%;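 also: 0% = agonist challenge alone and 100% = reference antagonist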
# TAAR1 antag: human TAAR1 antagonism. Q96RJ0. 360,000 compounds, 1.5% hits. CHO RD-HGA16 TAAR1, Fluo-8 calcium fluorescence, antagonist. inhibition, % at 3 µM;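 active = inhibition above a per-plate cutoff, the mean inhibition of test compounds on that plate plus 3 SD, cut at about 49% in these data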;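 also: 0% = DMSO plus EC80 beta-PEA response and 100% = DMSO alone without agonist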
# Target sequence (Q96RJ0 whole entry, looked up): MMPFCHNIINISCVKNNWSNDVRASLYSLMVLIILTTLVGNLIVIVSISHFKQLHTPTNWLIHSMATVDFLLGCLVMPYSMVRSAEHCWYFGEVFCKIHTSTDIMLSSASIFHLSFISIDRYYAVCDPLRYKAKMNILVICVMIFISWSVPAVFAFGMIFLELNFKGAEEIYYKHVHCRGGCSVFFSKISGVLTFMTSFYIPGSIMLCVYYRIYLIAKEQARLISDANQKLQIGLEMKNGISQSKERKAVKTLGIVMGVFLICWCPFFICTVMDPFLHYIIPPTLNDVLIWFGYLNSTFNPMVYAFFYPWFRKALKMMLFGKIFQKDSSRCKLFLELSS
#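 Material: CHO RD-HGA16 cells bearing hTAAR1; compound dosing: one-point dosing, 3 µM nominal final; schedule: dye loading 75 min at 37 °C, then 30 min room temperature; measured by: calcium fluorescence with Fluo-8; control set: vehicle and agonist controls; replication: n of 1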
# TAAR1 ag: agonists of human TAAR1; Q96RJ0; CHO RD-HGA16 TAAR1, Fluo-8 calcium fluorescence; vehicle wells 0%, saturating PEA agonist 100%; activation, % at 3 µM; 360,000 compounds, 0.99% hits;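 active = activation above the mean activation of all test compounds in the run plus 3 SD, cut at about 38% in these data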
#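 Test system: RD-HGA16 (CHO) cells co-expressing Gα16 and hTAAR1 / Benchmarks: DMSO vehicle as 0%, PEA at EC100 as 100% / Repeats: no replicates (n 1) / Measure: % activation from peak over basal fluorescence ratio, DMSO-to-PEA scaled / Timing: 17-24 h plating, Fluo-8 75 min 37 °C, 30 min RT / Technique: kinetic Fluo-8 calcium fluorescence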
# OX1R Ca confirm: confirmation of human orexin 1 receptor antagonists. shares compounds with OX1R antag-1. inhibition, % at 5 µM. 1,100 compounds, 38% hits. CHO/OX1R cells, orexin A calcium Fluo-8 fluorescence; in the data active = inhibition above about 29%;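 also: 0% = agonist challenge alone and 100% = reference antagonist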
# CHO Ca counter: counter-screen: parental CHO calcium response change, triplicate. shares compounds with OX1R antag-1. 1,100 compounds, 9.3% hits. inhibition, % at 5.6 µM. parental CHO-K1, ATP-induced calcium, Fluo-8 fluorescence;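 active = inhibition above a per-plate limit, the mean inhibition of that plate's test compounds plus 3 SD, cut at about 25% in these data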;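 also: 0% = ATP challenge with DMSO and 100% = DMSO without ATP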
# An asterisk follows results filed as active; nt = not tested or not shown. Sampled rows, rich in hits. Any-hit rate of the full collection: about 4.5%.
SMILES,CHO parental Ca,GPR7 antag,OX1R antag-1,OX1R antag-2,TAAR1 antag,TAAR1 ag,OX1R Ca confirm,CHO Ca counter
O=c1cc(CN2CC(O)Cc3ccc4ccccc4c32)nc2sccn12 (configuration not stated),-12,-5,71*,47,13,0,57*,-6
O=C(COC(=O)c1cccs1)c1ccc2ccccc2c1,20,-9,38,37,13,1,8,-3
COC(=O)C1=C(C)N(Cc2ccccc2)C(=NCc2cccc(Cl)c2)N[C@H]1c1cccc(F)c1,21,nt,61*,11,nt,nt,51*,9
CCOC(=O)C1=CC[C@@H](c2ccccc2Cl)N(S(=O)(=O)c2ccc(C)cc2)[C@H]1C(=O)OCC,10,nt,60*,27,8,6,10,5
COc1ccccc1NC(=O)Nc1nc(CC(=O)NC2CCCC2)cs1,-11,nt,-28,17,-6,7,nt,nt
COc1ccccc1CN(C)C(=O)CSCC(=O)Nc1ccccc1F,-7,nt,-2,11,-8,5,nt,nt
CC(C)OC(=O)CSc1nc2c(c(C3CC=CCC3)c1C#N)CCC2 (configuration not stated),6,4,54*,18,21,3,-11,-3
CCc1ccc(NC(=O)[C@@H](NC(=O)[C@@H]2Cc3ccccc3CN2)C(C)CC)cc1 (some centres not stated),-9,-2,77*,0,13,-1,-12,-14
CCOC(=O)N(C)C[C@H]1OCc2cnnn2CCCC(=O)N([C@H](C)CO)C[C@@H]1C,nt,nt,nt,nt,-27,5,nt,nt
CC(=O)NC(C)C(=O)OCC(=O)Nc1ccc(Br)cc1 (configuration not stated),1,10,36,11,-6,19,2,4
Cc1nc2ccc(NS(=O)(=O)c3c(F)cc(F)cc3Br)cc2s1,-2,nt,38,13,15,4,15,16
Cc1cccc(OCC(=O)Nc2ccncc2)c1C,26,-5,25,5,-4,5,16,51*
O=C(NC(=S)NNC(=O)c1ccco1)c1ccccc1,6,-12,5,7,-6,7,nt,nt
O=C(COC(=O)[C@H](Cc1c[nH]c2ccccc12)NC(=O)c1cccs1)NCc1ccccc1,17,1,33,16,23,6,23,0
O=C(O)/C=C/c1cn(-c2ccccc2)nc1-c1cc2ccccc2o1,-1,-7,9,27,18,2,nt,nt
CCOC(=O)N(C)C[C@@H]1OCc2cn(nn2)CCCC(=O)N([C@H](C)CO)C[C@H]1C,nt,nt,nt,nt,1,1,nt,nt
Cc1ccc(NC(=O)CSc2nc(=O)n(Cc3ccncc3)c3c2CCC3)c(C)c1,-34,nt,-22,8,14,-1,nt,nt
CC(CCc1ccccn1)C(=O)c1ccccc1 (configuration not stated),nt,nt,nt,nt,11,1,nt,nt
COc1ccc(CN2C(=O)NC(C)(c3ccc(C)cc3)C2=O)cc1F (configuration not stated),-20,5,56*,8,-6,6,-1,2
COc1cc(C(O)c2nc(-c3csc4ccccc34)cs2)ccc1F (configuration not stated),nt,nt,nt,nt,19,1,nt,nt
S=C(NCc1cccnc1)Nc1cccc2ccccc12,-7,-3,33,13,10,1,-1,-5
O=C(N/N=C/c1ccccn1)c1cc(-c2ccc(Br)cc2)nc2ccccc12,20,-12,50*,24,6,0,40*,23
Cc1cc(OCc2cc(C(=O)N3CCN(C)C(=O)[C@@H]3C)no2)cc(C)c1Cl,25,-6,43*,23,28,15,16,28*
C[C@H](CCC(=O)O)[C@H]1CC[C@H]2[C@@H]3CC[C@@H]4C[C@H](O)CC[C@]4(C)[C@H]3C[C@H](O)[C@]12C,-4,nt,5,17,-9,4,nt,nt
CN(C)c1ccc(-c2cc(NC=O)c3ncc(-c4ccc(F)c(Cl)c4)n3c2)cc1,nt,nt,nt,nt,-4,8,nt,nt
SMILES,CHO parental Ca,GPR7 antag,OX1R antag-1,OX1R antag-2,TAAR1 antag,TAAR1 ag,OX1R Ca confirm,CHO Ca counter
c1ccc(Cn2nnnc2C(c2cccs2)N2CCCCCC2)cc1 (configuration not stated),4,-10,38,9,48,18,-15,-13
Nc1c(C(O)(C(F)(F)F)C(F)(F)F)cc(C(O)(C(F)(F)F)C(F)(F)F)c2ccccc12,7,3,28,25,nt,nt,-6,-1
COc1ccc(OC(=O)N2CCOCC2)cc1,3,-6,26,-3,-1,-1,-1,3
Cc1ccc(S(=O)(=O)N2Cc3ccccc3CC2C(N)=O)cc1 (configuration not stated),nt,nt,nt,nt,2,0,nt,nt
CCN(CC)C(=O)c1[nH]cnc1C(=O)N[C@H](C)c1ccccc1,-15,nt,-19,4,-3,3,nt,nt
Cn1c(SCC(=O)Nc2sccc2C(N)=O)nc2ccccc2c1=O,-19,nt,37,25,-8,11,8,4
COCCN1C(=O)CSCC1(C)C(=O)NCc1ccccc1 (configuration not stated),nt,nt,nt,nt,-11,1,nt,nt
Cc1occc1C(=O)N=Nc1c(O)n(C)c2ccccc12,-9,-11,-17,37,-12,1,nt,nt
CCCCCCNC(=O)CC(c1ccccc1)c1cc(Br)ccc1O (configuration not stated),17,-6,35,53,35,12,-13,-15
O=C(c1ccc2ccccc2c1)C1CCCN(S(=O)(=O)c2cccnc2)C1 (configuration not stated),10,4,35,30,25,7,6,0
Cc1ccc(CN(C)C(=O)C2CCC(=O)N(CC3CCCCC3)C2)o1 (configuration not stated),-9,20,-14,8,-6,1,nt,nt
CC(C)(C)NC(=O)COC(=O)c1ccc(NC(=O)CC#N)cc1,1,-23,27,6,-3,7,5,-5
CCN(CC)CCCN1C(=O)CSC1c1ccc2c(c1)OCO2 (configuration not stated),4,-12,-21,30,-11,1,nt,nt
COc1ccc(S(=O)(=O)Nc2ccccc2)cc1,-33,nt,-17,14,7,3,nt,nt
Cc1cc(Br)cn2c(Cc3cccc(F)c3)c(-c3ccc(C#N)cc3)nc12,nt,nt,nt,nt,1,1,nt,nt
CCOc1ccc(N=Nc2ccc(O)c3ncccc23)cc1,nt,-6,nt,nt,6,7,nt,nt
CC(C)(C)c1ccccc1OCC(=O)Nc1ccccc1C(=O)NCc1cccnc1,16,-1,43*,28,58*,14,8,-15

# Screening results from PubChem.
